Results from ChEMBL document CHEMBL1629691, “Intrapulmonary pharmacokinetics and pharmacodynamics of micafungin in adult lung transplant patients” (Antimicrob Agents Chemother, 2010).
Numbered stars: 1 amine (or outer) side, 2 acyl side, 3 side chain; on linkers, the order of the positions; unused ones are H or OH. Bridge positions count the residues as written; N and C are the ends. Square brackets hold non-standard residues; d marks the D form. Peptide text beside a SMILES is read from it. * marks the point of attachment. hTyr(3S-OH,4S-OH,3'-OSO3H) = N[C@H](C(=O)O)[C@H](O)[C@@H](O)c1ccc(O)c(OS(=O)(=O)O)c1; Orn(4R-OH,5R-OH) = O=C([C@H](C[C@@H](O)[C@@H](O)N[*:3])N[*:1])[*:2]; Pro(3S-OH,4S-Me) = C[C@H]1CN[C@H](C(=O)O)[C@H]1O; X1 = CCCCCOc1ccc(-c2cc(-c3ccc(C(=O)*)cc3)no2)cc1; Gln(3R-OH) = NC(=O)C[C@@H](O)[C@H](N)C(=O)O; Hyp = O=C(O)[C@@H]1C[C@@H](O)CN1

Key:
[1] = Drug level in epithelial lining fluid of lung transplant recipient invasive aspergillosis patient at 150 mg, iv QD for 4 consecutive days measured after 3 hrs post last dose by HPLC; format: ADME, organism-based; settings: human, read-out: Drug uptake
In short: (§1)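 150-mg IV micafungin, then bronchoscopy with BAL (20-ml saline aliquots) at the stated time after the dose. Blood was drawn in heparin at the same time. The BAL fluid was spun at 400 × g for 5 min at 4°C; supernatant and cell pellet were frozen at −80°C. Micafungin was measured by solid-phase extraction and C8 HPLC with UV detection at 271.5 nm, using anidulafungin as internal standard.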

[2] = Drug level in epithelial lining fluid of lung transplant recipient invasive aspergillosis patient at 150 mg, iv QD for 4 consecutive days measured after 24 hrs post last dose by HPLC; format: ADME, organism-based; settings: human, read-out: Drug uptake; in short: as §1
[3] = Ratio of drug level in epithelial lining fluid to plasma in lung transplant recipient invasive aspergillosis patient at 150 mg, iv QD for 4 consecutive days measured after 3 hrs post last dose; format: ADME, organism-based; settings: human
[4] = Drug level in alveolar cells of lung transplant recipient invasive aspergillosis patient at 150 mg, iv QD for 4 consecutive days measured after 8 hrs post last dose by HPLC; format: ADME, organism-based, Pneumocyte; settings: human, read-out: Drug uptake; in short: as §1
[5] = Drug level in alveolar cells of lung transplant recipient invasive aspergillosis patient at 150 mg, iv QD for 4 consecutive days measured after 24 hrs post last dose by HPLC; format: ADME, organism-based, Pneumocyte; settings: human, read-out: Drug uptake; in short: as §1
[6] = Ratio of drug level in epithelial lining fluid to plasma in lung transplant recipient invasive aspergillosis patient at 150 mg, iv QD for 4 consecutive days measured after 24 hrs post last dose; format: ADME, organism-based; settings: human
[7] = Elimination half life in lung transplant recipient invasive aspergillosis patient at 150 mg, iv QD for 4 consecutive days by HPLC; format: ADME, organism-based; settings: human, in vivo, read-out: beta t1/2 (converted)
In short: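 Plasma micafungin was measured by HPLC after a 150-mg IV dose in lung transplant recipients. The terminal-phase half-life was derived by model-independent (noncompartmental) analysis of plasma concentrations.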

[8] = Drug level in lung transplant recipient invasive aspergillosis patient plasma at 150 mg, iv QD for 4 consecutive days measured after 8 hrs post last dose by HPLC; format: ADME, organism-based; settings: human, read-out: Drug uptake; in short: as §1
[9] = Tmax in alveolar cells of lung transplant recipient invasive aspergillosis patient at 150 mg, iv QD for 4 consecutive days by HPLC; format: ADME, organism-based, Pneumocyte; settings: human
In short: (§2)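 150-mg IV dose; BAL at 3, 5, 8, 18 or 24 h after the dose, about 4 subjects per time group. Plasma, ELF and alveolar cell drug was measured by reversed-phase HPLC with UV detection. Values were averaged per time point. Cmax is the highest mean over the five groups; Tmax is the mean dose-to-BAL time of that group.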

[10] = Cmax in lung transplant recipient invasive aspergillosis patient plasma at 150 mg, iv QD for 4 consecutive days by HPLC; format: ADME, organism-based; design: dose 150 mg, route intravenous; settings: human; in short: as §2
[11] = Ratio of AUC (0 to 24 hrs) in lung transplant recipient invasive aspergillosis patient epithelial lining fluid to MIC90 for Aspergillus fumigatus; format: functional
[12] = Drug level in alveolar cells of lung transplant recipient invasive aspergillosis patient at 150 mg, iv QD for 4 consecutive days measured after 18 hrs post last dose by HPLC; format: ADME, organism-based, Pneumocyte; settings: human, read-out: Drug uptake; in short: as §1
[13] = Cmax in epithelial lining fluid of lung transplant recipient invasive aspergillosis patient at 150 mg, iv QD for 4 consecutive days by HPLC; format: ADME, organism-based; design: dose 150 mg, route intravenous; settings: human; in short: as §2
[14] = Volume of distribution in lung transplant recipient invasive aspergillosis patient at 150 mg, iv QD for 4 consecutive days by HPLC; format: ADME, organism-based; settings: human, in vivo
[15] = system: Homo sapiens; experiment: Hepatotoxicity in lung transplant recipient invasive aspergillosis patient assessed as serum ALT level at 150 mg, iv measured post last dose; settings: in vivo
[16] = Ratio of AUC (0 to 24 hrs) in lung transplant recipient invasive aspergillosis patient alveolar cell to MIC90 for Aspergillus fumigatus; format: functional, Pneumocyte
[17] = Ratio of AUC (0 to 24 hrs) in lung transplant recipient invasive aspergillosis patient plasma to MIC90 for Aspergillus fumigatus; format: functional
[18] = Drug level in epithelial lining fluid of lung transplant recipient invasive aspergillosis patient at 150 mg, iv QD for 4 consecutive days measured after 5 hrs post last dose by HPLC; format: ADME, organism-based; settings: human, read-out: Drug uptake; in short: as §1
[19] = Drug level in epithelial lining fluid of lung transplant recipient invasive aspergillosis patient at 150 mg, iv QD for 4 consecutive days measured after 8 hrs post last dose by HPLC; format: ADME, organism-based; settings: human, read-out: Drug uptake; in short: as §1
[20] = system: Homo sapiens; experiment: Hepatotoxicity in lung transplant recipient invasive aspergillosis patient assessed as total bilirubin level at 150 mg, iv QD for 4 consecutive days measured post last dose; format: toxicity, organism-based; settings: in vivo
In short: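 Serum creatinine, AST, ALT and total bilirubin were recorded from routine clinical laboratory tests before enrolment and again after BAL, at a mean of 10.7 days after infusion.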

[21] = Ratio of drug level in alveolar cell to plasma of lung transplant recipient invasive aspergillosis patient at 150 mg, iv QD for 4 consecutive days measured after 3 hrs post last dose; format: ADME, organism-based, Pneumocyte; settings: human, alveolar cells / plasma
[22] = AUC (0 to 24 hrs) in epithelial lining fluid of lung transplant recipient invasive aspergillosis patient plasma at 150 mg, iv administered as single dose; format: ADME, organism-based; design: time < 24 hr, dose 150 mg, route intravenous; settings: human
In short: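 Single 150-mg IV dose in adult lung transplant recipients. Plasma, ELF (epithelial lining fluid) and alveolar cell concentrations were measured by HPLC at the time of bronchoscopy. AUC0-24 came from a population model: a linear four-compartment model fit to all compartments, with the plasma two-compartment model used for the plasma profile.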

[23] = Drug level in lung transplant recipient invasive aspergillosis patient plasma at 150 mg, iv QD for 4 consecutive days measured after 24 hrs post last dose by HPLC; format: ADME, organism-based; settings: human, read-out: Drug uptake; in short: as §1
[24] = Ratio of drug level in alveolar cell to plasma of lung transplant recipient invasive aspergillosis patient at 150 mg, iv QD for 4 consecutive days measured after 8 hrs post last dose; format: ADME, organism-based, Pneumocyte; settings: human, alveolar cells / plasma
[25] = Drug level in lung transplant recipient invasive aspergillosis patient plasma at 150 mg, iv QD for 4 consecutive days measured after 18 hrs post last dose by HPLC; format: ADME, organism-based; settings: human, read-out: Drug uptake; in short: as §1

CCCCCOc1ccc(-c2cc(-c3ccc(C(=O)N[C@H]4C[C@@H](O)[C@@H](O)NC(=O)[C@@H]5[C@@H](O)[C@@H](C)CN5C(=O)[C@H]([C@H](O)CC(N)=O)NC(=O)[C@H]([C@H](O)[C@@H](O)c5ccc(O)c(OS(=O)(=O)O)c5)NC(=O)[C@@H]5C[C@@H](O)CN5C(=O)[C@H]([C@@H](C)O)NC4=O)cc3)no2)cc1 [MICAFUNGIN] (X1-[Orn(4R-OH,5R-OH)]T[Hyp][hTyr(3S-OH,4S-OH,3'-OSO3H)][Gln(3R-OH)][Pro(3S-OH,4S-Me)]; lactam 1-C) gave a concentration at 3 h [1] of 0.04 µg/mL, a concentration at 24 h [2] of 1.38 µg/mL and a Kp at 3 h [3] of 0.01. The concentration at 8 h [4] was 4.86 µg/mL, the concentration at 24 h [5] was 9.99 µg/mL and the Kp at 24 h [6] was 1.1. It also gave a half-life [7] of 12.1 h, a concentration at 8 h [8] of 3.93 µg/mL and a Tmax [9] of 17.9 h. It also gave a Cmax [10] of 4.93 µg/mL, a Ratio [11] of 923.1 and a concentration at 18 h [12] of 17.4 µg/mL. It also gave a Cmax [13] of 1.38 µg/mL, a Vd [14] of 17.6 L and an Activity [15] of 41.6 IU/L. The Ratio [16] was 13340, the Ratio [17] was 5077 and the concentration at 5 h [18] was 0.69 µg/mL. For the same molecule, the concentration at 8 h [19] was 0.05 µg/mL, the Activity [20] was 0.74 mg/dL and the Kp at 3 h [21] was 1.53. The AUC(0-t) at 24 h [22] was 14.4 µg·h/mL, the concentration at 24 h [23] was 1.57 µg/mL and the Kp at 8 h [24] was 1.23. For the same molecule, the concentration at 18 h [25] was 2.38 µg/mL.
